pEC50: −log10 of the molar value.
Key:
[1] = test system: Bacillus subtilis; assay: Antimicrobial activity against Bacillus subtilis at 250 ug/disc after 48 hrs by well diffusion method; assay type: functional; conditions: read-out: DIZ
In short: (§1)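 Well diffusion assay. Bacteria were grown on nutrient agar and fungi on Czapek's-Dox agar; spores were inoculated into sterilized medium, dispersed and poured into plates. Compounds were dissolved in DMF at 250 mg/mL and loaded into 1 cm wells. Plates stood 24 h refrigerated for diffusion, then were incubated at 35 °C for 48 h (bacteria) or 28 °C for 5-7 days (fungi). Inhibition zone diameter was read in mm. DMF-only wells served as negative control.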

[2] = test system: Aspergillus viridinutans; assay: Antimicrobial activity against Aspergillus viridinutans at 250 ug/disc after 5 to 7 days by well diffusion method; assay type: functional; conditions: read-out: DIZ; in short: as §1
[3] = test system: Escherichia coli; assay: Antimicrobial activity against Escherichia coli at 250 ug/disc after 48 hrs by well diffusion method; assay type: functional; conditions: read-out: DIZ; in short: as §1
[4] = Selectivity index, ratio of CC50 for cytotoxicity to EC50 for HSV1; assay type: toxicity; conditions: read-out: Ratio CC50/EC50
In short: (§2)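 CC50 is the concentration at which 50% of cells die, and EC50 is the concentration inhibiting 50% of viral infection. SI is calculated as the CC50/EC50 ratio.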

[5] = Selectivity index, ratio of CC50 for cytotoxicity to EC50 for HSV2; assay type: toxicity; conditions: read-out: Ratio CC50/EC50; in short: as §2
[6] = test system: Human alphaherpesvirus 2; assay: Antiviral activity against HSV2 assessed as inhibition of viral infection; assay type: functional, organism-based
[7] = test system: Human alphaherpesvirus 1; assay: Antiviral activity against HSV1 assessed as inhibition of viral infection; assay type: functional, organism-based
[8] = test system: Aspergillus niger; assay: Antimicrobial activity against Aspergillus niger at 250 ug/disc after 5 to 7 days by well diffusion method; assay type: functional; conditions: read-out: DIZ; in short: as §1
[9] = test system: Influenza A virus; assay: Antiviral activity against Influenza A virus H1N1 by cytopathy assay; assay type: functional, organism-based
[10] = test system: Influenza A virus; assay: Antiviral activity against Influenza A virus H5N1 by cytopathy assay; assay type: functional, organism-based
[11] = test system: West Nile virus; assay: Antiviral activity against West Nile virus by visual/neutral red test; assay type: functional, organism-based
[12] = test system: SARS-CoV; assay: Antiviral activity against SARS coronavirus by visual/neutral red test; assay type: functional, organism-based; conditions: Severe acute respiratory syndrome-related coronavirus
[13] = test system: Hepatitis C virus; assay: Antiviral activity against Hepatitis C virus assessed as inhibition of viral infection by RNA replicon assay; assay type: functional, organism-based, Hepacivirus hominis
[14] = test system: Hepatitis B virus; assay: Antiviral activity against Hepatitis B virus assessed as inhibition of viral infection by DNA virion assay; assay type: functional, organism-based
[15] = Selectivity index, ratio of CC50 for cytotoxicity to EC50 for Influenza A virus H3N2; assay type: toxicity; conditions: read-out: Ratio CC50/EC50; in short: as §2
[16] = test system: Influenza B virus; assay: Antiviral activity against Influenza B virus by cytopathy assay; assay type: functional, organism-based
[17] = Selectivity index, ratio of CC50 for cytotoxicity to EC50 for Influenza A virus H1N1; assay type: toxicity; conditions: read-out: Ratio CC50/EC50; in short: as §2
[18] = test system: Influenza A virus; assay: Antiviral activity against Influenza A virus H3N2 by cytopathy assay; assay type: functional, organism-based
[19] = Selectivity index, ratio of CC50 for cytotoxicity to EC50 for Influenza A virus H5N1; assay type: toxicity; conditions: read-out: Ratio CC50/EC50; in short: as §2
[20] = Selectivity index, ratio of CC50 for cytotoxicity to EC50 for Influenza B virus; assay type: toxicity; conditions: read-out: Ratio CC50/EC50; in short: as §2

## N#Cc1c(-c2ccc(Cl)cc2)cc(-c2ccccn2)n([C@@H]2O[C@H](CO)[C@H](O)[C@H](O)[C@H]2O)c1=O
[1]
  zone of inhibition at 250 µg/disc: 2 mm
[2]
  zone of inhibition at 250 µg/disc: 7 mm
[3]
  zone of inhibition at 250 µg/disc: 0 mm

## Nc1nc2c(ncn2COCCO)c(=O)[nH]1 [ACYCLOVIR]
[4]
  selectivity ratio: > 30.3
[5]
  selectivity ratio: > 10.4
[6]
  pEC50: 5.02
[7]
  pEC50: 5.48

## CC(=O)OC[C@H]1O[C@@H](n2c(-c3ccccn3)cc(-c3ccc(Cl)cc3)c(C#N)c2=O)[C@H](OC(C)=O)[C@@H](OC(C)=O)[C@H]1OC(C)=O
[2]
  zone of inhibition at 250 µg/disc: 5 mm
[3]
  zone of inhibition at 250 µg/disc: 0 mm
[8]
  zone of inhibition at 250 µg/disc: 7 mm

## N#Cc1c(-c2ccc(Cl)cc2)cc(-c2ccccn2)nc1OCCCCO
[1]
  zone of inhibition at 250 µg/disc: 2 mm
[2]
  zone of inhibition at 250 µg/disc: 5 mm
[3]
  zone of inhibition at 250 µg/disc: 0 mm
[8]
  zone of inhibition at 250 µg/disc: 7 mm

## CC(C)c1ccc(-c2cc(-c3cccs3)n([C@@H]3O[C@H](CO)[C@@H](O)[C@H](O)[C@H]3O)c(=O)c2C#N)cc1
[1]
  zone of inhibition at 250 µg/disc: 10 mm
[2]
  zone of inhibition at 250 µg/disc: 8 mm
[3]
  zone of inhibition at 250 µg/disc: 0 mm
[8]
  zone of inhibition at 250 µg/disc: 7 mm

## CC(=O)OCCOCn1c(-c2cccs2)cc(-c2cccs2)c(C#N)c1=O
[1]
  zone of inhibition at 250 µg/disc: 10 mm
[2]
  zone of inhibition at 250 µg/disc: 7 mm
[3]
  zone of inhibition at 250 µg/disc: 0 mm
[8]
  zone of inhibition at 250 µg/disc: 8 mm

## CC(C)c1ccc(-c2cc(-c3cccs3)n([C@@H]3O[C@H](CO)[C@H](O)[C@H](O)[C@H]3O)c(=O)c2C#N)cc1
[1]
  zone of inhibition at 250 µg/disc: 3 mm
[2]
  zone of inhibition at 250 µg/disc: 6 mm
[3]
  zone of inhibition at 250 µg/disc: 5 mm

## N#Cc1c(-c2cccs2)cc(-c2cccs2)nc1O
[4]
  selectivity ratio: < 4.7
[5]
  selectivity ratio: < 4.8
[9]
  pEC50: 4.49
[10]
  pEC50: < 4.00
[6]
  pEC50: < 4.92
[11]
  pEC50: < 5.34
[12]
  pEC50: < 4.00
[13]
  pEC50: < 4.00
[14]
  pEC50: < 4.00
[7]
  pEC50: < 4.92
[15]
  selectivity ratio: > 4.2
[16]
  pEC50: < 4.00
[17]
  selectivity ratio: > 3.1
[18]
  pEC50: 4.80

## NC(=O)c1ncn([C@@H]2O[C@H](CO)[C@@H](O)[C@H]2O)n1 [RIBAVIRIN]
[19]
  selectivity ratio: > 76
[9]
  pEC50: 5.00
[10]
  pEC50: 5.38
[15]
  selectivity ratio: > 160
[20]
  selectivity ratio: > 130
[16]
  pEC50: 5.62
[17]
  selectivity ratio: > 32
[18]
  pEC50: 5.70

## CC(=O)OC[C@H]1O[C@@H](n2c(-c3cccs3)cc(-c3ccc(C(C)C)cc3)c(C#N)c2=O)[C@H](OC(C)=O)[C@@H](OC(C)=O)[C@@H]1OC(C)=O
[1]
  zone of inhibition at 250 µg/disc: 1 mm
[4]
  selectivity ratio: > 4.4
[5]
  selectivity ratio: > 4.9
[2]
  zone of inhibition at 250 µg/disc: 7 mm
[19]
  selectivity ratio: 1
[10]
  pEC50: 4.49
[6]
  pEC50: 4.22
[11]
  pEC50: < 5.33
[12]
  pEC50: < 4.00
[13]
  pEC50: < 4.00
[14]
  pEC50: < 4.00
[7]
  pEC50: 4.17
[15]
  selectivity ratio: > 3
[20]
  selectivity ratio: > 2.2
[3]
  zone of inhibition at 250 µg/disc: 0 mm
[16]
  pEC50: 4.40
[18]
  pEC50: 4.48

## CN(C)C=O [DIMETHYLFORMAMIDE]
[1]
  zone of inhibition at 250 µg/disc: 0 mm
[2]
  zone of inhibition at 250 µg/disc: 0 mm
[3]
  zone of inhibition at 250 µg/disc: 0 mm
[8]
  zone of inhibition at 250 µg/disc: 0 mm

## CC(=O)OC[C@H]1O[C@@H](n2c(-c3cccs3)cc(-c3ccc(C(C)C)cc3)c(C#N)c2=O)[C@H](OC(C)=O)[C@@H](OC(C)=O)[C@H]1OC(C)=O
[2]
  zone of inhibition at 250 µg/disc: 6 mm
[8]
  zone of inhibition at 250 µg/disc: 9 mm

## CC(=O)OCCCCOc1nc(-c2ccccn2)cc(-c2ccc(Cl)cc2)c1C#N
[1]
  zone of inhibition at 250 µg/disc: 3 mm
[2]
  zone of inhibition at 250 µg/disc: 7 mm
[3]
  zone of inhibition at 250 µg/disc: 0 mm
[8]
  zone of inhibition at 250 µg/disc: 9 mm

## N#Cc1c(-c2cccs2)cc(-c2cccs2)n([C@@H]2O[C@H](CO)[C@H](O)[C@H](O)[C@H]2O)c1=O
[1]
  zone of inhibition at 250 µg/disc: 4 mm
[2]
  zone of inhibition at 250 µg/disc: 8 mm
[3]
  zone of inhibition at 250 µg/disc: 0 mm

## N#Cc1c(-c2ccc(Cl)cc2)cc(-c2ccccn2)n(CCCO)c1=O
[1]
  zone of inhibition at 250 µg/disc: 3 mm
[2]
  zone of inhibition at 250 µg/disc: 9 mm
[3]
  zone of inhibition at 250 µg/disc: 0 mm

## Nc1ccn([C@@H]2CS[C@H](CO)O2)c(=O)n1 [LAMIVUDINE]
[14]
  pEC50: 7.46

## N#Cc1c(-c2ccc(Cl)cc2)cc(-c2ccccn2)[nH]c1=O
[4]
  selectivity ratio: 1
[5]
  selectivity ratio: 1
[9]
  pEC50: 4.59
[10]
  pEC50: < 4.00
[6]
  pEC50: < 3.52
[11]
  pEC50: < 5.66
[12]
  pEC50: < 6.49
[13]
  pEC50: < 4.00
[14]
  pEC50: < 4.00
[7]
  pEC50: < 3.52
[16]
  pEC50: < 4.44
[17]
  selectivity ratio: > 3.8
[18]
  pEC50: < 5.59

## C=CCOc1nc(-c2ccccn2)cc(-c2ccc(Cl)cc2)c1C#N
[1]
  zone of inhibition at 250 µg/disc: 1 mm
[2]
  zone of inhibition at 250 µg/disc: 7 mm
[3]
  zone of inhibition at 250 µg/disc: 0 mm

## CC(C)c1ccc(-c2cc(-c3cccs3)n(COCCO)c(=O)c2C#N)cc1
[1]
  zone of inhibition at 250 µg/disc: 23 mm
[2]
  zone of inhibition at 250 µg/disc: 6 mm
[3]
  zone of inhibition at 250 µg/disc: 0 mm
[8]
  zone of inhibition at 250 µg/disc: 7 mm

## CC1(C)O[C@@H]2C[C@H]3[C@@H]4C[C@H](F)C5=CC(=O)C=C[C@]5(C)[C@@]4(F)[C@@H](O)C[C@]3(C)[C@]2(C(=O)CO)O1 [FLUOCINOLONE ACETONIDE]
[2]
  zone of inhibition at 250 µg/disc: 31 mm
[8]
  zone of inhibition at 250 µg/disc: 22 mm

## N#Cc1c(-c2cccs2)cc(-c2cccs2)n([C@@H]2O[C@H](CO)[C@@H](O)[C@H](O)[C@H]2O)c1=O
[1]
  zone of inhibition at 250 µg/disc: 2 mm
[2]
  zone of inhibition at 250 µg/disc: 6 mm

## CC(C)c1ccc(-c2cc(-c3cccs3)[nH]c(=O)c2C#N)cc1
[4]
  selectivity ratio: 1
[5]
  selectivity ratio: 1
[19]
  selectivity ratio: > 3.1
[10]
  pEC50: 4.49
[6]
  pEC50: < 3.52
[11]
  pEC50: < 5.66
[12]
  pEC50: < 4.59
[13]
  pEC50: < 4.00
[14]
  pEC50: < 4.00
[7]
  pEC50: < 3.52
[15]
  selectivity ratio: > 4.5
[20]
  selectivity ratio: > 2.2
[16]
  pEC50: 4.34
[18]
  pEC50: 4.66

## CC1(C)S[C@@H]2[C@H](NC(=O)[C@H](N)c3ccccc3)C(=O)N2[C@H]1C(=O)O [AMPICILLIN]
[1]
  zone of inhibition at 250 µg/disc: 20 mm
[3]
  zone of inhibition at 250 µg/disc: 18 mm

## CC(=O)OC[C@H]1O[C@@H](n2c(-c3cccs3)cc(-c3cccs3)c(C#N)c2=O)[C@H](OC(C)=O)[C@@H](OC(C)=O)[C@@H]1OC(C)=O
[1]
  zone of inhibition at 250 µg/disc: 2 mm
[4]
  selectivity ratio: < 4
[5]
  selectivity ratio: < 4
[2]
  zone of inhibition at 250 µg/disc: 6 mm
[10]
  pEC50: < 4.00
[6]
  pEC50: < 4.22
[11]
  pEC50: < 5.52
[12]
  pEC50: < 4.49
[13]
  pEC50: < 4.00
[14]
  pEC50: < 4.00
[7]
  pEC50: < 4.22
[15]
  selectivity ratio: > 2.5
[20]
  selectivity ratio: 1
[3]
  zone of inhibition at 250 µg/disc: 0 mm
[16]
  pEC50: 4.49
[18]
  pEC50: 4.40
[8]
  zone of inhibition at 250 µg/disc: 8 mm

## C[C@@]1(O)[C@H](O)[C@@H](CO)O[C@H]1n1ccc(N)nc1=O
[13]
  pEC50: 5.80

— ChEMBL document CHEMBL3120115, “Synthesis and biological evaluation of 2-oxonicotinonitriles and 2-oxonicotinonitrile based nucleoside analogues” (Eur J Med Chem, 2014)
